{"source": "paper PMC3143825", "about": "(Bioorganic & medicinal chemistry, 2011)", "key": {"[1]": {"system": "Hsp90 from SKBr3 cellular extracts", "assay": "Fluorescence polarization", "type": "binding", "conditions": "for IC50: read-out: IC50, binding affinity for Hsp90, Hsp90 from SKBr3 cellular extracts, displacement of GM-cy3B (6 nM), 4°C, 24 h"}, "[2]": {"biological_target": "Cell surface Hsp90 in MV4-11 leukemia cells (Homo sapiens, UniProt P07900)", "assay": "Flow cytometry detection of cell surface Hsp90", "type": "cell-based", "conditions": "MV4-11 cells, 2 h at 37°C, SA-PE staining; D-biotin as control"}, "[3]": {"system": "c-Kit and IGF-IR in MDA-MB-468 cells", "type": "cell-based", "conditions": "5 μM, 24 h", "how_it_was_run": "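MDA-MB-468 breast cancer cells kept in DME/F12 with 10% FBS, 1% L-glutamine and 1% penicillin/streptomycin at 37°C under 5% CO₂. Grown to 60–70% confluence, then exposed to test compound for 24 h. Lysed in 50 mM Tris pH 7.4, 150 mM NaCl, 1% NP-40. 10–50 μg protein run on SDS-PAGE and blotted to nitrocellulose. Probed with anti-IGF-IR (1:1000) and anti-c-Kit (1:200), then HRP secondary (1:3000), with ECL detection.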"}}}
{"smiles": "Nc1ncnc2c1nc(Sc1cc3c(cc1I)OCO3)n2CCCNCCOCCOCCOCCNC(=O)CCCC[C@@H]1SC[C@@H]2NC(=O)N[C@@H]21", "note": "[Compound 7]", "values": [{"measurement": "IC50", "setting": "[1]", "value": 67.1, "unit": "nM"}, {"measurement": "detection of cell surface Hsp90", "setting": "[2]", "value": "can detect Hsp90 expression on the surface of leukemia cells"}]}
{"smiles": "CC(C)NCCCn1c(Sc2cc3c(cc2I)OCO3)nc2c(N)ncnc21", "note": "[PU-H71, reference compound]", "values": [{"measurement": "steady-state levels of c-Kit and IGF-IR", "setting": "[3]", "value": "reduction in the steady-state levels"}, {"measurement": "IC50", "setting": "[1]", "value": 22.4, "unit": "nM"}]}
{"smiles": "CC1(C)CC(=O)c2c(C(F)(F)F)nn(-c3ccc(C(N)=O)c(N[C@H]4CC[C@H](NC(=O)CCCCCN)CC4)c3)c2C1", "note": "[Compound 20, 2-(trans-4-(6-Aminohexanamido)cyclohexylamino)-4-(6,6-dimethyl-4-oxo-3-(trifluoromethyl)-4,5,6,7-tetrahydro-1H-indazol-1-yl)benzamide]", "values": [{"measurement": "IC50", "setting": "[1]", "value": 24.7, "unit": "nM"}]}
{"smiles": "CCNC(=O)c1noc(-c2cc(C(C)C)c(O)cc2O)c1-c1ccc(CNCCCCCCN)cc1", "note": "[Compound 10, 4-(4-((6-Aminohexylamino)methyl)phenyl)-5-(2,4-dihydroxy-5-isopropylphenyl)-N-ethylisoxazole-3-carboxamide]", "values": [{"measurement": "IC50", "setting": "[1]", "value": 7, "unit": "nM"}]}
{"smiles": "CC1(C)CC(=O)c2c(C(F)(F)F)nn(-c3ccc(C(N)=O)c(N[C@H]4CC[C@H](N)CC4)c3)c2C1", "note": "[Compound 18, 2-(trans-4-Aminocyclohexylamino)-4-(6,6-dimethyl-4-oxo-3-(trifluoromethyl)-4,5,6,7-tetrahydro-1H-indazol-1-yl)benzamide]", "values": [{"measurement": "fold loss in potency as compared to SNX-2112", "setting": "[1]; FP assay, SKBr3 extract", "value": "~14", "unit": "fold"}, {"measurement": "IC50", "setting": "[1]", "value": 210, "unit": "nM"}]}
{"smiles": "CCNC(=O)c1noc(-c2cc(C(C)C)c(O)cc2O)c1-c1ccc(CN2CCOCC2)cc1", "note": "[NVP-AUY922, reference compound]", "values": [{"measurement": "IC50", "setting": "[1]", "value": 4.1, "unit": "nM"}]}
